Measurements from ChEMBL document CHEMBL3286328, “Characterization of proapoptotic compounds from the bark of Garcinia oblongifolia” (J Nat Prod, 2014).
The source made the active and inactive calls. The rule behind the calls is not given here.

Experiments:
[1] = Cytotoxicity against human HeLaC3 sensor cells assessed as decrease in YFP/CFP emission ratio within 72 hrs by FRET assay; format: functional, HeLa C3
How it was run: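 HeLa-C3 cells stably express a CFP–DEVD linker–YFP FRET caspase-3 sensor. Cells were seeded at 7500 per well, and after 12−16 h a background-subtracted baseline was read (excitation 440 nm; emission 486 nm CFP, 535 nm YFP). Compound at 10 μM was added in fresh medium, with 0.1% DMSO vehicle and 500 nM paclitaxel as positive control. Plates were read repeatedly for up to 72 h. An active compound lowers the YFP/CFP ratio to 3 or below.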

[2] = test system: HeLa; assay: Cytotoxicity against human HeLa cells assessed as decrease in cell viability at 10 uM after 72 hrs by MTT assay; format: functional
How it was run: (§1)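 HeLa cells were exposed to compound at 10 μM for 72 h. Vehicle was medium with 0.1% DMSO; paclitaxel (500 nM) was the positive control. MTT (5 mg/mL stock in PBS) was added for 2 h at 37 °C. Crystals were dissolved in 10% SDS/0.01 M HCl for 24 h at 37 °C, and OD was read at 595 nm. Viability at 0 h was set to 100. Three independent experiments.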

[3] = test system: HeLa; assay: Induction of apoptosis in human HeLa cells assessed as morphological and condensed or fragmented DNA at 10 uM after 72 hrs by Hoechst 33342 staining in presence of z-VAD-fmk; format: functional, cell-based
How it was run: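 HeLa cells were treated with compound (10 μM) alone or with zVAD-fmk (50 μM) for 72 h. Controls were medium with 0.1% DMSO, with or without zVAD-fmk. Cells were stained with Hoechst 33342, washed three times with PBS, and imaged by phase contrast and fluorescence microscopy for cell and nuclear morphology.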

[4] = test system: HeLa; assay: Cytotoxicity against human HeLa cells assessed as decrease in cell viability after 72 hrs by MTT assay; format: functional, cell-based
How it was run: (§2)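 For each cell line, 3000 cells per well were cultured overnight, then given fresh medium with compound. Each compound was tested at ≥7 concentrations in a 3-fold dilution series, with a final DMSO-stock dilution of at least 1000-fold. After 72 h, viability was read by MTT (OD 595 nm). Inhibition was calculated as 1 − [(T72 − C0)/(C72 − C0)] against the 0.1% DMSO control and fitted sigmoidally versus log concentration. Values are mean ± SD, n = 3.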

[5] = test system: MDA-MB-435; assay: Cytotoxicity against human MDA-MB-435 cells assessed as decrease in cell viability after 72 hrs by MTT assay; format: functional, cell-based; details: MDA-MB-435, 72 h; how it was run: as §2
[6] = test system: HepG2; assay: Cytotoxicity against human HepG2 cells assessed as decrease in cell viability after 72 hrs by MTT assay; format: functional, cell-based; details: HepG2, 72 h; how it was run: as §2
[7] = test system: MCF7; assay: Cytotoxicity against human MCF7 cells assessed as decrease in cell viability after 72 hrs by MTT assay; format: functional, cell-based; details: MCF7, 72 h; how it was run: as §2
[8] = test system: MCF7; assay: Cytotoxicity against human MCF7 cells overexpressing HER2 assessed as decrease in cell viability after 72 hrs by MTT assay; format: functional, cell-based; details: MCF7, 72 h; how it was run: as §2
[9] = test system: HCT-116; assay: Cytotoxicity against human HCT116 cells assessed as decrease in cell viability after 72 hrs by MTT assay; format: functional, cell-based; details: HCT-116, 72 h; how it was run: as §2
[10] = Cytotoxicity against human HCT15 cells assessed as decrease in cell viability after 72 hrs by MTT assay; format: functional, cell-based; details: HCT-15, 72 h; how it was run: as §2
[11] = test system: HeLa; assay: Cytotoxicity against human HeLa cells assessed as decrease in cell viability at 10 uM after 72 hrs by MTT assay relative to control; format: functional; how it was run: as §1
[12] = test system: HeLa; assay: Induction of apoptosis in human HeLa cells assessed as caspase-3 activation at 10 uM after 24 hrs; format: functional, cell-based
How it was run: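 HeLa cells were treated for 24 h with compound (10 μM), against 0.1% DMSO vehicle; the positive control was UV for 3 min, harvested after 6 h. Lysates were made in Tris pH 7.5/Triton buffer with protease inhibitors. A sample of 50 μg protein was incubated with Ac-DEVD-AMC in HEPES pH 7.5 buffer for 1 h at 37 °C in the dark. Fluorescence was read at 355/460 nm and expressed as net reading per μg protein.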

SMILES | Ratio [1] | viability at 10 µM [2] [%] | Activity [3] | IC50 [4] [µM] | IC50 [5] [µM] | IC50 [6] [µM] | IC50 [7] [µM] | IC50 [8] [µM] | IC50 [9] [µM] | IC50 [10] [µM] | fold change (FC) [11] | Activity [12]
CC1(C)C=Cc2cc3c(=O)c4c(O)cc(O)cc4oc3c(O)c2O1 | 3 | 50 | inactive | 4.9 | 3.9 | 10.1 | 11.7 | 34.4 | 4.7 | 5.1 |  | 
CC(C)=CCC/C(C)=C/C[C@@H]1C[C@]2(CC=C(C)C)C(=O)[C@@](CC=C(C)C)(C(=O)C(C(=O)c3cccc(O)c3)=C2O)[C@@]1(C)CCC=C(C)C [GARCICOWIN B] | 3 | 50 | inactive | 10.8 | 12.6 | 6.2 | 10.8 | 19.1 | 6 | 9.6 |  | 
COc1cc(O)c2c(=O)c3ccc(O)c(O)c3oc2c1CCC(C)(C)O [NIGROLINEAXANTHONE T] | 3 | 50 | inactive | 4.7 | 9 | 4.8 | 3 | 3.8 | 3.7 | 2.4 |  | 
CC(C)=CCC/C(C)=C/C[C@H]1C(C)(C)[C@@]2(CC=C(C)C)C(=O)c3c(oc4cc(O)c(O)cc4c3=O)[C@](CC=C(C)C)(C2=O)C1(C)C [OBLONGIFOLIN F] | 3 | 50 | inactive | 4.2 | 16.5 | 7.7 | 3 | 5.1 | 2.9 | 4.9 | >30 | Active
CC(C)=CCC/C(C)=C/C[C@@H]1C(C)(C)[C@@]2(CC=C(C)C)C(=O)c3c(oc4cc(O)c(O)cc4c3=O)[C@](CC=C(C)C)(C2=O)C1(C)C [OBLONGIFOLIN G] | 3 | 50 | inactive | 3.9 | 16.5 | 7.7 | 2.6 | 2.9 | 2.9 | 4 | >30 | Active
